Measured values from paper PMC2574667 (Journal of Medicinal Chemistry, 2008).
Entries after “also recorded” stand apart in the source; their conditions may differ. Read-outs that look alike come from different tables or passages of the source. Each block holds one compound with its values, some of them ahead of it.

How the values were obtained:
[1] = type: physicochemical
Method in brief: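 Hydrolysis at 37 °C was run in 0.1 M phosphate pH 7.4 or 0.05 M citrate pH 3.8–4.6, in light-protected sealed bottles. Daily aliquots were scanned 200–400 nm for up to 11 days. First-order k came from ln(At − Ainf) versus time, with Ainf extrapolated when the reaction was incomplete. Runs in 1.0 M NaOH were followed directly in a thermostated spectrophotometer cell. Other media: NaOH, glycine/NaOH pH 10, phosphate pH 8.1.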

[2] = first order in hydroxide ion; cited from earlier work
[3] = Nitrite accumulation; type: physicochemical; conditions: 37 °C; for nitrite recovery: 24 h incubation, PBS and cell culture medium containing 2.5% fetal calf serum
Method in brief: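 Compound at 0.25–1 mM was incubated 24 h at 37 °C, without cells, in PBS or in RPMI containing 2.5% fetal calf serum. NO release was estimated as accumulated nitrite by Griess assay. Solutions assayed immediately after dissolution served as the zero point.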

[4] = test system: N-acetylglucosaminidase from jack bean; test: Glycosidase-induced hydrolysis, jack bean enzyme; type: biochemical; conditions: 37 °C; for k, first order rate constant of enzymatic hydrolysis: JB enzyme 0.11 units/mL, 0.1 M phosphate pH 7.4, ultraviolet spectrophotometry
Method in brief: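 Jack bean β-N-acetylglucosaminidase (0.11 units/mL) was incubated with substrate (0.09–0.16 mM initial) at 37 °C in 0.1 M phosphate, pH 7.4, with 0.05 mM DTPA. NO was detected by chemiluminescence until evolution ceased, and the trace was integrated per mole of compound. Nitrite in the remaining solution was measured by Griess. First-order rate constants came from UV absorbance at 227 or 256 nm. Enzyme activity was checked with PNP-NAG at 25 °C.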

[5] = test system: intracellular L. major amastigotes; test: Assay for leishmanicidal activity in infected macrophages; type: cell-based, Leishmania major; conditions: 125 or 250 µM, up to 72 h, macrophages from iNOS-deficient mice
Method in brief: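 Macrophages were thioglycolate-elicited from the peritoneum of C57BL/6 iNOS-deficient mice, harvested 4 days after ip thioglycolate, and plated at 3 × 10^5/well in RPMI-1640 with 2.5% or 5% FBS. They were infected 4 h at 5:1 with lesion-derived MHOM/IL/81/FE/BNI amastigotes, then treated 72 h with medium and compound refreshed at 24 and 48 h. Diff-Quick counts at 0, 48 and 72 h gave parasites per 100 macrophages, as mean ±SD.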

[6] = test system: peritoneal exudate macrophages from iNOS-deficient mice; test: Nitrite accumulation; type: cell-based; conditions: 0.25 mM, medium with 2.5% fetal calf serum, iNOS^−/− mouse macrophages, 24 h
Method in brief: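 Peritoneal exudate macrophages from iNOS-deficient mice were cultured 24 h at 37 °C in RPMI containing 2.5% fetal calf serum with 0.25 mM compound, alongside cell-free medium and PBS. Supernatants were harvested and cumulative NO was estimated as nitrite by Griess assay. Further runs used 125 or 250 µM with 0–5% FCS.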

[7] = molecular target: N-acetylglucosaminidase from human placenta (Homo sapiens, UniProt P07686); test: Glycosidase-induced hydrolysis, human placenta enzyme; type: biochemical; conditions: HP enzyme 0.044 units/mL, 37 °C, 0.1 M phosphate pH 7.4; ultraviolet spectrophotometry
N-acetylglucosaminidase from human placenta, sequence (P07686 122-311 limits assumed): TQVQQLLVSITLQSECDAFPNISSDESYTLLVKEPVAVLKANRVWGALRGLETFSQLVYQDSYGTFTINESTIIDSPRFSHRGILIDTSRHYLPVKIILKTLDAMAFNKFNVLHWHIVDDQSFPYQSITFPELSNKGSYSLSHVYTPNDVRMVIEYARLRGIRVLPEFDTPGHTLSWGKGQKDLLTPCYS
N-acetylglucosaminidase from human placenta, sequence (P07686 315-556 limits assumed): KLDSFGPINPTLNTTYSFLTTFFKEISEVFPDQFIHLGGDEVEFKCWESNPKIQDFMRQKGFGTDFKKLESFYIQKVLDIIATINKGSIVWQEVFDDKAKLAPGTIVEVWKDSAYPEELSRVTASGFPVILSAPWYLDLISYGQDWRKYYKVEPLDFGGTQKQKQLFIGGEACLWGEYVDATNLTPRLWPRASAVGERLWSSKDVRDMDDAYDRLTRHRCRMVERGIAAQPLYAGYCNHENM

[8] = test system: peritoneal exudate macrophages from iNOS-deficient mice; test: Viability of macrophage monolayers; type: cell-based, mouse; conditions: concentrations tested (125 or 250 µM); trypan blue staining, MTT assay
Method in brief: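 Infected macrophage monolayers from iNOS-deficient mice were exposed to compound at 125 or 250 µM. Viability was checked by microscopy with trypan blue staining of dead cells. Mitochondrial activity of the whole monolayer was read photometrically as MTT reduction to formazan, in triplicate.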

[9] = phosphate buffer, pH 7.4, half-life pH 7.4, 0.1 M phosphate pH 7.4, 37 °C

half-life [1, 9]: > 240 h
SMILES: CCN(CC)/[N+]([O-])=N/O[C@@H]1O[C@H](CO)[C@@H](O)[C@H](O)[C@H]1O [3a]
rate constant kOH^– of base-induced hydrolysis [2]: 0.0053 M⁻¹ s⁻¹

half-life ([1]; citrate buffer, pH 4.6, half-life pH 4.6, 0.05 M citrate pH 4.6, 37 °C): > 240 h
nitrite recovery [3]: little or no nitrite
NO generation on incubation with N-acetylglucosaminidase ([4]; parallel incubation to 9a): Negligible NO generation
SMILES: CCN(CC)/[N+]([O-])=N/O[C@H]1O[C@H](CO)[C@@H](O)[C@H](O)[C@@H]1O [5a, O^2-(α-D-Mannopyranosyl) 1-(N, N-Diethylamino)diazen-1-ium-1,2-diolate]
effect on number of intracellular L. major parasites [5]: borderline significance

SMILES: [O-][N+](=NO[C@H]1O[C@H](CO)[C@@H](O)[C@H](O)[C@@H]1O)N1CCCC1 [5b, O^2-(α-D-Mannopyranosyl) 1-(Pyrrolidin-1-yl)diazen-1-ium-1,2-diolate]
effect on number of intracellular L. major parasites [5]: only one of the mannosides (5a) showed any activity

SMILES: CCN(CC)/[N+]([O-])=N/O[C@@H]1O[C@@H](C)[C@@H](O)[C@@H](O)[C@@H]1O [7a, O^2-(β-L-Fucopyranosyl) 1-(N,N-Diethylamino)diazen-1-ium-1,2-diolate]
effect on number of intracellular L. major parasites [5]: Neither of the fucose derivatives had any perceivable effect

SMILES: C[C@@H]1O[C@H](ON=[N+]([O-])N(C)C)[C@@H](O)[C@H](O)[C@@H]1O [7c, O^2-(β-L-Fucopyranosyl) 1-(N,N-Dimethylamino)diazen-1-ium-1,2-diolate]
effect on number of intracellular L. major parasites [5]: Neither of the fucose derivatives had any perceivable effect

SMILES: CCN(CC)/[N+]([O-])=N/O[C@@H]1O[C@H](CO)[C@@H](O)[C@H](O)[C@H]1NC(C)=O [9a, O^2-(N-Acetyl-β-D-glucosaminyl) 1-(N,N-Diethylamino)diazen-1-ium-1,2-diolate]
increase in hydrolysis rate relative to 9b ([1]; pH 7.4 phosphate buffer): > 20 fold
half-life [1, 9]: ~12 h
nitrite recovery [3]: 10−20%
increase of nitrite yield by macrophages [6]: approximately doubled
k, first order rate constant of enzymatic hydrolysis [4]: 0.00062 s⁻¹
k, first order rate constant of enzymatic hydrolysis [7]: 0.00041 s⁻¹
effect on number of intracellular L. major parasites [5]: highly significant decrease; also recorded: decidedly antileishmanial
toxicity to the macrophage host cells [8]: no observable toxicity

SMILES: CC(=O)N[C@H]1[C@H](O/N=[N+](\[O-])N2CCCC2)O[C@H](CO)[C@@H](O)[C@@H]1O [9b, O^2-(β-D-N-Acetylglucosaminyl) 1-(Pyrrolidin-1-yl)diazen-1-ium-1,2-diolate]
hydrolysis in PBS relative to 9a ([3]; PBS, nitrite yield, 24 h): more than an order of magnitude slower
k, first order rate constant of enzymatic hydrolysis [4]: 0.00031 s⁻¹
k, first order rate constant of enzymatic hydrolysis [7]: 0.00036 s⁻¹
effect on number of intracellular L. major parasites [5]: highly significant decrease; also recorded: decidedly antileishmanial
toxicity to the macrophage host cells [8]: no observable toxicity

half-life [1, 9]: ~12 h
SMILES: CCN(CC)/[N+]([O-])=N/O[C@H]1C[C@@H](O)[C@H](O)[C@@H](CO)O1 [11a, O^2-[2-Deoxy-β-D-glucopyranosyl] 1-(N,N-Diethylamino)diazen-1-ium-1,2-diolate]

SMILES: O=NO [Nitrite ion]
effect on number of intracellular L. major parasites [5]: devoid of antileishmanial activity

hydrolysis time ([1]; all pH values studied, 37 °C): within minutes
SMILES: CCN(CC)/[N+]([O-])=N\OC1CCCCO1 (centres unmarked) [compound 12, O^2-Tetrahydropyran-2-yl 1-(N,N-Diethylamino)diazen-1-ium-1,2-diolate]

SMILES: COC(=O)CCC(=O)NO[C@@H]1O[C@H](CO)[C@@H](O)[C@H](O)[C@H]1NC(C)=O [compound 13, N-(β-D-N′-Acetylglucosaminyloxy)succinamate O-Methyl Ester, reference compound]
effect on number of intracellular L. major parasites [5]: did not have any effect
